Reference: PMC9055608 (RSC Advances, 2020)
Values joined by “and” are separate entries in the source; they are usually repeats but may differ in a detail not shown here. Identical values can stand only once.

Columns and labels:
[1] = in vivo; format: in vivo, rats; conditions: rat, tail vein injection 14 mg kg^−1 DHDK solution
[2] = test system: A-549; assay: MTT cell proliferation assay, A-549; format: cell-based, human; conditions: Homo sapiens, A549, 72 h
Procedure, shortened: (§1)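 ATCC lines grown in DMEM or RPMI-1640 with 10% heat-inactivated FBS and 1% penicillin/streptomycin at 37 °C, 5% CO2. Log-phase cells seeded at about 4000–5000/well and left to adhere 24 h. Sextuplicate wells, 72 h. MTT for 4 h, then DMSO and absorbance. IC50 taken from dose–response curves.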

[3] = test system: HT-29; assay: MTT cell proliferation assay, HT-29; format: cell-based, human; conditions: Homo sapiens, HT-29, 72 h
Procedure, shortened: as §1

[4] = test system: A375; assay: MTT cell proliferation assay, A375; format: cell-based, human; conditions: Homo sapiens, A-375, 72 h
Procedure, shortened: as §1

[5] = test system: cancer cell lines; assay: MTT assay, cancer cell lines; format: cell-based; conditions: Homo sapiens, read-out: IC50 of other tumour cells
Procedure, shortened: as §1

[6] = test system: MDA-MB231; assay: MTT cell proliferation assay, MDA-MB231; format: cell-based, human; conditions: Homo sapiens, MDA-MB-231, 72 h
Procedure, shortened: as §1

[7] = test system: DU-145; assay: MTT cell proliferation assay, DU-145; format: cell-based, human; conditions: Homo sapiens, DU-145, 72 h
Procedure, shortened: as §1

[8] = Biochemical indexes in serum and plasma; format: in vivo, mice; conditions: for BUN mean ± SD: plasma; for BUN mean ± SD / ALT mean ± SD / AST mean ± SD / CRE mean ± SD: DHDK micelles every day for 9 days; for ALT mean ± SD / AST mean ± SD / CRE mean ± SD: serum
Procedure, shortened: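 Female mice were split into four groups (n = 6) and injected daily for 9 days with test-compound micelles, following the dosing regimen of the xenograft study. Animals were killed on the last dosing day. Kits measured AST, ALT and creatinine in serum, and urea nitrogen in plasma.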

[9] = test system: MCF-7 xenograft tumour; assay: Drug efficacy in vivo, MCF-7 breast cancer model; parameters: species or system nude mice
[10] = Mouse weight during in vivo efficacy study; parameters: species or system nude mice; conditions: during the nine days of treatment
[11] = Pathological tissue sections; format: in vivo, nude mice; conditions: tissues exposed to different dosages; end of 9 day treatment; HE staining
Procedure, shortened: (§2)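 Tumour-bearing nude mice were anaesthetised and killed after the 9-day dosing. Heart, liver, spleen, lung, kidney, brain and tumour were fixed in 10% formalin, embedded in paraffin, cut into 4 μm sections and stained with haematoxylin–eosin.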

[12] = test system: normal cell lines (LO2, GES-1, BEAS-2B); assay: MTT assay, normal cell lines; format: cell-based, human; conditions: all DHDK concentrations
Procedure, shortened: (§3)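 Cells seeded at about 4000–5000/well and allowed 24 h to adhere. MTT for 4 h, formazan dissolved in DMSO, absorbance read, and inhibition rate per concentration reported.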

[13] = test system: MCF-7 xenograft tumour; assay: Pathological tissue sections; format: in vivo, nude mice
Procedure, shortened: as §2

[14] = test system: BEAS-2B human normal lung epithelial cell; assay: MTT assay, cytotoxicity against normal cell line BEAS-2B; format: cell-based
Procedure, shortened: as §3

[15] = test system: Calu-3; assay: MTT cell proliferation assay, Calu-3; format: cell-based, human; conditions: Homo sapiens, Calu-3, 72 h
Procedure, shortened: as §1

O=C(/C=C/CCc1ccc(O)cc1)/C=C/c1ccc(O)cc1 [DHDK, (1E,4E)-1,7-Bis(4-hydroxyphenyl)hepta-1,4-dien-3-one]
V 1 [1]: 0.037 L/kg
t 1/2α ([1]; two-compartmental analysis): 3.84 min
IC50 [2]: 8.01 ± 0.44 µM
IC50 [3]: 4.79 ± 0.54 µM
IC50 [4]: 6.64 ± 0.4 µM
IC50 [5]: < 11 µM and < 3.25 µg/mL
IC50 [6]: 4.49 µM
IC50 [7]: 4.62 ± 0.22 µM
liver and kidney toxicity (from BUN, CRE, AST, ALT) ([8]; all administration groups vs blank group): no potential liver and kidney toxicity
BUN mean ± SD ([8]; high dose group): 9.86 ± 0.33 mmol/L
BUN mean ± SD ([8]; low dose group): 10.16 ± 1.35 mmol/L
BUN mean ± SD ([8]; medium dose group): 9.74 ± 0.47 mmol/L
ALT mean ± SD ([8]; high dose group): 38.41 ± 0.67 U L^−1
AST mean ± SD ([8]; high dose group): 52.98 ± 3.07 U L^−1
CRE mean ± SD ([8]; high dose group): 82.97 ± 2.97 µmol/L
ALT mean ± SD ([8]; low dose group): 39.18 ± 0.81 U L^−1
AST mean ± SD ([8]; low dose group): 50.90 ± 3.04 U L^−1
CRE mean ± SD ([8]; low dose group): 78.85 ± 3.90 µmol/L
ALT mean ± SD ([8]; medium dose group): 39.70 ± 2.75 U L^−1
AST mean ± SD ([8]; medium dose group): 50.93 ± 0.81 U L^−1
CRE mean ± SD ([8]; medium dose group): 87.97 ± 7.63 µmol/L
tumour inhibition rate of DHDK high-dose group as share of the cisplatin group ([9]; DHDK 40 mg kg^−1 vs cisplatin 5 mg kg^−1): 74.6%
Tumour weight (mean) ([9]; group B, low-dose, DHDK micelles 10 mg kg^−1 every day for 9 days): 597.04 ± 38.19
Tumour weight (mean) ([9]; group C, medium-dose, DHDK micelles 20 mg kg^−1 every day for 9 days): 540.53 ± 63.76
Tumour weight (mean) ([9]; group D, high-dose, DHDK micelles 40 mg kg^−1 every day for 9 days): 435.13 ± 140.10
Inhibition rate (IR) determined as tumour weight ([9]; high-dose, DHDK 40 mg kg^−1 every day for 9 days): 47.85%
Inhibition rate (IR) determined as tumour weight ([9]; low-dose, DHDK 10 mg kg^−1 every day for 9 days): 28.44%
Inhibition rate (IR) determined as tumour weight ([9]; medium-dose, DHDK 20 mg kg^−1 every day for 9 days): 35.22%
mouse weight course (in words) [10]: stable weight
toxicity in tissue slices [11]: No toxicity was observed
inhibition rate of each group on normal cells [12]: less than 5%
tumour histopathology ([13]; high-dose group, DHDK 40 mg kg^−1): A large amount of tumour necrosis with nuclear envelope breakdown and dissolved nucleus
tumour histopathology ([13]; low-dose group, DHDK 10 mg kg^−1): A small amount of punctate nucleolysis and a low degree of necrosis
tumour histopathology ([13]; medium-dose group, DHDK 20 mg kg^−1): point necrosis and dissolved nucleus
Inhibition rate ([14]; DHDK 0.14 μmol·L^−1): 0.059%
OD value (mean ± SD) ([14]; DHDK 0.14 μmol·L^−1): 0.66 ± 0.0017
OD value (mean ± SD) ([14]; DHDK 0.42 μmol·L^−1): 0.66 ± 0.0028
OD value (mean ± SD) ([14]; DHDK 1.26 μmol·L^−1): 0.66 ± 0.0027
OD value (mean ± SD) ([14]; DHDK 3.8 μmol·L^−1): 0.66 ± 0.0010
OD value (mean ± SD) ([14]; DHDK 11.3 μmol·L^−1): 0.64 ± 0.0028
OD value (mean ± SD) ([14]; DHDK 34.0 μmol·L^−1): 0.63 ± 0.0030
inhibition at 0.42 µM ([14]; Homo sapiens, read-out: Inhibition rate, BEAS-2B, DHDK 0.42 μmol·L^−1): 0.5%
inhibition at 1.26 µM ([14]; Homo sapiens, read-out: Inhibition rate, BEAS-2B, DHDK 1.26 μmol·L^−1): 0.83%
inhibition at 3.8 µM ([14]; Homo sapiens, read-out: Inhibition rate, BEAS-2B, DHDK 3.8 μmol·L^−1): 0.86%
inhibition at 11.3 µM ([14]; Homo sapiens, read-out: Inhibition rate, BEAS-2B, DHDK 11.3 μmol·L^−1): 3.1%
inhibition at 34 µM ([14]; Homo sapiens, read-out: Inhibition rate, BEAS-2B, DHDK 34.0 μmol·L^−1): 4.82%
IC50 [15]: 6.65 ± 0.42 µM
